# Laboratory results taken from ChEMBL document CHEMBL2417493, “Novel cycloalkylthiophene-imine derivatives bearing benzothiazole scaffold: synthesis, characterization and antiviral activity evaluation” (Bioorg Med Chem Lett, 2013).
# Calls of active or inactive are those of the source. No cut-off for these calls is given here.
# How the values were obtained:
# [1] = tested on: Influenza A virus; assay: Antiviral activity against influenza A virus H1N1 infected in dog MDCK cells assessed as inhibition of virus-induced cytopathogenicity at 32 ug/ml after 48 hrs by crystal violet staining method; type: functional, organism-based
# Procedure, shortened: (§1)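 Single-concentration screen with these pairings: RD/EV71, HepG2/CVB5, HeLa/ADV7, MDCK/H1N1. Cells were infected and kept 48 h in the presence of compound at one fixed concentration; some EV71 tests used the lower level. Inhibition of virus proliferation was read by crystal violet staining.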
# [2] = tested on: unidentified adenovirus; assay: Antiviral activity against Adenovirus type 7 infected in human HeLa cells assessed as inhibition of virus-induced cytopathogenicity at 32 ug/ml after 48 hrs by crystal violet staining method; type: functional; procedure, shortened: as §1
# [3] = tested on: Coxsackievirus B5; assay: Antiviral activity against Coxsackievirus B5 infected in human HepG2 cells assessed as inhibition of virus-induced cytopathogenicity at 32 ug/ml after 48 hrs by crystal violet staining method; type: functional; procedure, shortened: as §1
# [4] = tested on: Enterovirus; assay: Antiviral activity against Enterovirus 71 infected in human rhabdomyosarcoma cells assessed as inhibition of virus-induced cytopathogenicity at 32 ug/ml after 48 hrs by crystal violet staining method; type: functional; procedure, shortened: as §1
# [5] = tested on: Influenza A virus; assay: Antiviral activity against influenza A virus H1N1 infected in dog MDCK cells assessed as inhibition of virus-induced cytopathogenicity after 48 hrs by crystal violet staining method; type: functional, organism-based
# Procedure, shortened: (§2)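 Virus–cell pairings were EV71 in RD, CVB5 in HepG2, ADV7 in HeLa and influenza A H1N1 in MDCK. Compounds were added […], and total infectivity was read by crystal violet staining. EC50 is the concentration reducing viral replication by 50%. Values are mean SD of three independent experiments.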
# [6] = tested on: unidentified adenovirus; assay: Antiviral activity against Adenovirus type 7 infected in human HeLa cells assessed as inhibition of virus-induced cytopathogenicity after 48 hrs by crystal violet staining method; type: functional, organism-based; procedure, shortened: as §2
# [7] = Cytotoxicity against human HeLa cells after 72 hrs by MTT assay; type: cell-based
# Procedure, shortened: (§3)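 MTT assay on RD (rhabdomyosarcoma), HepG2 and HeLa cell lines. CC50 is the concentration that cut cell viability by 50% relative to 0.1% DMSO-treated mock-control cells. Values are mean and SD of three independent experiments.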
# [8] = tested on: Coxsackievirus B5; assay: Antiviral activity against Coxsackievirus B5 infected in human HepG2 cells assessed as inhibition of virus-induced cytopathogenicity after 48 hrs by crystal violet staining method; type: functional, organism-based; procedure, shortened: as §2
# [9] = Cytotoxicity against human HepG2 cells after 72 hrs by MTT assay; type: cell-based; procedure, shortened: as §3
# [10] = tested on: Enterovirus; assay: Antiviral activity against Enterovirus 71 infected in human rhabdomyosarcoma cells assessed as inhibition of virus-induced cytopathogenicity after 48 hrs by crystal violet staining method; type: functional, organism-based; procedure, shortened: as §2
# [11] = Cytotoxicity against human rhabdomyosarcoma cells after 72 hrs by MTT assay; type: cell-based, Rhabdomyosarcoma cell; procedure, shortened: as §3
SMILES,inhibition [1],inhibition [2],inhibition [3],inhibition [4],inhibition (INH) [5],inhibition (INH) [6],CC50 at 72 h [7],inhibition (INH) [8],CC50 at 72 h [9],inhibition (INH) [10],CC50 at 72 h [11]
C(=C\c1ccccc1)/C=N/c1sc2c(c1-c1nc3ccccc3s1)CCC2,Active,Active,Active,Active,<50%,<50%,100 µg/mL,<50%,215 µg/mL,<50%,122 µg/mL
Clc1ccccc1/C=N/c1sc2c(c1-c1nc3ccccc3s1)CCCC2,Active,Active,Active,Active,<50%,<50%,407 µg/mL,<50%,370 µg/mL,<50%,332 µg/mL
C(=N\c1sc2c(c1-c1nc3ccccc3s1)CCC2)/c1ccc2c(c1)OCO2,Active,Active,Active,Active,<50%,<50%,449 µg/mL,<50%,356 µg/mL,<50%,310 µg/mL
COc1cc(/C=N/c2sc3c(c2-c2nc4ccccc4s2)CCCC3)cc(OC)c1OC,Active,Active,Active,Active,<50%,<50%,448 µg/mL,<50%,301 µg/mL,<50%,381 µg/mL
FC(F)(F)c1ccc(/C=N/c2sc3c(c2-c2nc4ccccc4s2)CCCC3)cc1,Active,Active,Active,Active,<50%,<50%,368 µg/mL,<50%,361 µg/mL,<50%,250 µg/mL
Clc1ccc(/C=N/c2sc3c(c2-c2nc4ccccc4s2)CCC3)c(Cl)c1,Active,Active,Active,Active,<50%,<50%,345 µg/mL,<50%,310 µg/mL,<50%,160 µg/mL
Fc1ccccc1/C=N/c1sc2c(c1-c1nc3ccccc3s1)CCC2,Active,Active,Active,Active,<50%,<50%,355 µg/mL,<50%,394 µg/mL,<50%,270 µg/mL
Clc1ccc(/C=N/c2sc3c(c2-c2nc4ccccc4s2)CCCC3)cc1,Active,Active,Active,Active,<50%,<50%,431 µg/mL,<50%,397 µg/mL,<50%,367 µg/mL
O=[N+]([O-])c1ccc(/C=N/c2sc3c(c2-c2nc4ccccc4s2)CCCC3)cc1,Active,Active,Active,Active,<50%,<50%,357 µg/mL,<50%,454 µg/mL,<50%,316 µg/mL
